Screening results deposited in PubChem by several laboratories.
Sampled rows, rich in hits. Any-hit rate of the full collection: about 3.3%.
IL1B NFkB pot: enhancers of NFkB p65 translocation in HUVEC – imaging, IL-1B stimulus, high-content imaging, primary screen; HUVEC IL-1B NFkB p65 nuclear translocation imaging; activation, % at 2 µM; 94,000 compounds, 0.3% hits; AID 819, 2007;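 active = activation above 40%, about the mean plus 3 SD, also judged a hit on visual image review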;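 also: percent activation is computed from the nuclear over cytoplasmic p65 intensity ratio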
Rev-RRE block: HIV-1 Rev-RRE binding inhibitors, primary screen, biochemical, FRET, protein-RNA interaction; P05866; Rev peptide-RRE RNA binding; AID 704, 2007; inhibition, % at 8 µM; 97,000 compounds, 0.79% hits;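 active = inhibition above the screen-wide mean plus 3 SD, cut at about 35% in these data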;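 also: 0% = median DMSO wells and 100% = median Neomycin B control wells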
Target sequence (P05866 whole entry, looked up): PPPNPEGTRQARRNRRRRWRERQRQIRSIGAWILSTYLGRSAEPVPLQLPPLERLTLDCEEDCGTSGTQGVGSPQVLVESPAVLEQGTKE
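Test system – labelled RRE RNA duplex and labelled Rev peptide · Signal – fluorescein-to-Cy5 FRET, 480 nm excitation · Evaluation – % inhibition of FRET ratio versus controls · Benchmarks – DMSO low control, neomycin B high control · Incubation – 5 min RNA-compound premix plus 15 min binding step, 25 °C · Medium – HEPES pH 7.5 salt buffer with EDTA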
HUVEC tox IL1B: cytotoxicity in IL-1B stimulated HUVEC, primary screen, cytotoxicity control for IL-1B NFkB translocation project, imaging, Hoechst nuclear count, IL-1B stimulus | HUVEC cell count loss | cell count reduction, % at 2 µM | 94,000 compounds, 0.41% hits;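 active = cell count reduction more than 3 SD above the screen-wide mean, cut at about 70% in these data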;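 also: normalized per plate to untreated control cells as the no-loss baseline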
FAK blocker: FAK kinase inhibitors, primary screen, biochemical | Focal adhesion kinase 1 (Homo sapiens), Q05397 | biochemical FAK kinase activity assay | inhibition, %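 (tested at 7 µM)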 | 97,000 compounds, 0.84% hits | AID 727, 2007; in the data active = inhibition above about 19%;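 also: 0% = DMSO and 100% = reference compound high control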
NFkB transloc inh: inhibitors of IL-1B driven NFkB p65 nuclear import, primary screen, imaging, HUVEC, IL-1B stimulus, high-content imaging; HUVEC IL-1B NFkB p65 nuclear translocation imaging; inhibition, % at 2 µM; 94,000 compounds, 0.43% hits; AID 796, 2007;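 active = inhibition above about 30% together with a positive call from visual inspection of the well image, limit read from the data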;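 also: nuclear over cytoplasmic p65 intensity ratio measured by imaging; 0% = IL-1B stimulated DMSO wells and 100% = unstimulated DMSO wells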
Measles CPE: compounds protecting cells from measles virus cytopathic effect, primary screen, measles RdRp inhibitor project, single point, MLSMR library, absorbance; protection (pct of control), % at 4 µM; 140,000 compounds, 1.5% hits; AID 841, 2007; Measles virus-infected cells, CPE protection; in the data active = protection mostly above about 24%, no sharp cut-off; inactive = mostly below about 26%
The depositor's hits bear a star; / = no result shown; [ ] = dose if it differs, or a comment.

SMILES	IL1B NFkB pot	Rev-RRE block	HUVEC tox IL1B	FAK blocker	NFkB transloc inh	Measles CPE
Cc1cccc(-c2nc(CS(=O)CC(=O)NC3CCCC3)c(C)o2)c1 (stereo not given)	-8.0	2.1	-12.4	1.0	8.0	8.6
COc1ccc(CNc2oc(-c3cccc4ccccc34)nc2C#N)cc1	16.9	13.8	32.5	1.1	-16.9	68.3*
COc1ccccc1N1CCN(C(=O)c2cc3n(n2)C(C(F)(F)F)CC(c2ccco2)N3)CC1 (stereo not given)	/	/	/	/	/	10.3
Oc1c(C=Nc2cccc3cccnc23)sc2ccccc12	-0.9	133.3*[fluorescence artefact?]	8.8	4.2	0.9	10.1
COc1ccc2c(Cl)c(-c3nnc4n3CCCCC4)sc2c1	/	/	/	/	/	42.7*
COc1ccc(-n2c(Cc3cccn3C)nnc2SCC(=O)NCC2CCCO2)cc1 (stereo not given)	-37.4	3.0	10.9	-1.1	37.4*	11.6
[O-][n+]1cccc2ncc3cscc3c21	/	/	/	/	/	4.8
COc1ccc(C(=O)OC/C(O)=C(\C#N)c2nc3ccccc3[nH]2)cc1S(=O)(=O)N1CCOCC1	/	/	/	/	/	2.0
O=[N+]([O-])c1ccc(C2Oc3ccccc3C3CC(c4ccccc4)=NN32)s1 (stereo not given)	/	/	/	/	/	18.7
CC(C)(C)NC(=O)CSc1nc(O)cc(=O)[nH]1	/	/	/	/	/	8.9
O=C(COC(=O)c1cc(-c2cccs2)nn1-c1ccccc1)Nc1ccc(F)c([N+](=O)[O-])c1	/	/	/	/	/	11.5
O=c1oc(/C=C/c2ccccc2)nc2sc3c(c12)CCC3	5.6	37.9*	-7.3	0.3	-5.6	14.8
O=[N+]([O-])c1c(Nc2ccccc2)ccc2nonc12	-2.2	6.3	-8.6	-4.0	2.2	28.1*
CCOC(=O)C1=C(c2ccccc2)OC(N)=C(C#N)C1c1ccc(Cl)s1 (stereo not given)	19.5	10.3	-18.4	12.5	-19.5	3.4
COc1ccc(C(=O)/C=C/c2cc(OC)c(O)c(OC)c2)c(F)c1	/	/	/	/	/	6.5
CSc1nccc(-c2cc(Cl)sc2Cl)n1	-0.9	13.3	3.7	5.5	0.9	19.5*
O=C(CSc1nc2ccccc2c(=O)n1NC(=O)Cc1ccccc1)NCc1ccccc1Cl	-5.8	-0.4	-18.2	-0.3	5.8	1.9
COc1ccc(-c2cc(-c3nnc(COC(=O)CC4CC5CCC4C5)o3)c3ccccc3n2)cc1OC (stereo not given)	/	/	/	/	/	4.3
Cc1ccc(C)c(S(=O)(=O)N2C(=S)NC(=O)C2CC(C)C)c1 (stereo not given)	9.0	-1.1	-5.3	-0.5	-9.0	40.5*
O=C(OCC(=O)N1CCN(C(=O)c2ccco2)CC1)c1sc2cc(F)ccc2c1Cl	1.0	5.8	-44.1	-1.4	-1.0	2.4
CCOC(=O)N1CCN(C(=O)C2CCN(Cc3nc(-c4ccccc4C)oc3C)CC2)CC1	/	8.0	/	6.5	/	52.7*
O=C(NC(Cc1ccccc1)c1ccc2c(c1)OCCCO2)c1ccc(F)cc1 (stereo not given)	43.7*	2.5	-5.6	-0.7	-43.7	2.6
Cc1ccnc(NC(=O)c2c(-c3ccccc3Cl)noc2C)c1	/	/	/	/	/	24.0*
O=C(OCC(=O)N1CCCc2ccccc21)c1cncc(Br)c1	/	/	/	/	/	13.5
CS(=O)(=O)N(Cc1ccccc1Cl)c1ccc(C(=O)NCc2ccccn2)cc1	/	/	/	/	/	14.5
SMILES	IL1B NFkB pot	Rev-RRE block	HUVEC tox IL1B	FAK blocker	NFkB transloc inh	Measles CPE
CCn1c(SCC(=O)NCc2cccs2)nnc1-c1ccco1	/	/	/	/	/	25.6*
Cc1nc(NCCc2ccccc2)c(C#N)c(C)c1[N+](=O)[O-]	/	/	/	/	/	27.8
COc1ccc(OC)c2c(C)cc(N3CCN(C(=O)c4ccc(Cl)cc4)CC3)nc12	22.3	-1.6	-26.1	1.0	-22.3	55.5*
Cc1noc(/C=C/c2ccc(-c3ccccc3Cl)o2)c1[N+](=O)[O-]	28.0	103.5*[fluorescence artefact?]	-2.3	1.7	-28.0	23.1
COc1ccc(N=CC2=C(Nc3ccc(OC)cc3)c3c(C)nn(-c4ccccn4)c3CC2)cc1	/	87.0*[fluorescence artefact?]	/	20.3*	/	/
Cc1ccn2cc(-c3ccc(NC(=O)c4ccco4)cc3)nc2c1	/	/	/	/	/	13.4
